Where a SMILES comes first, the peptide text is derived from it. [ ]: non-standard residue; d: D form. The star is where a group is joined. β3hF = N[C@H](CC(=O)O)Cc1ccccc1; Boc = CC(C)(C)OC(=O)*
The compounds below were run against T1, Gastrin/cholecystokinin type B receptor (Rattus norvegicus) (UniProt P30553) (assay: Activity in vivo gastrin-induced acid secretion in rats). Conditions: not given.
T1 sequence (whole entry): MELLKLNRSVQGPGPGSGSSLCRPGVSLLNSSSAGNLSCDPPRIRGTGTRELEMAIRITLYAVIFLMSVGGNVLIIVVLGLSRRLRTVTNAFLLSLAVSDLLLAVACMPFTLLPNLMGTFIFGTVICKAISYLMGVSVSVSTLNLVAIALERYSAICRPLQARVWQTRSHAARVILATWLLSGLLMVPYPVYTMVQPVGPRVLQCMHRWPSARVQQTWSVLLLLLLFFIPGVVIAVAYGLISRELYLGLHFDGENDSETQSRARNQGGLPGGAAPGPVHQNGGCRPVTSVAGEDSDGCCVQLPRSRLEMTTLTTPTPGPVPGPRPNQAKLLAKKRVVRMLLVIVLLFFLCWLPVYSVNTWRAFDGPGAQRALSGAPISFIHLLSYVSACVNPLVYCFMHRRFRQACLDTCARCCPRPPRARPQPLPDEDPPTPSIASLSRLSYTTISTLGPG
Format: functional, organism-based
Procedure, shortened: (§1)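 Anesthetized rats; cumulative gastric pH recorded over time as the index of acid secretion. Peptides and (Leu15)-human gastrin I were given as intravenous bolus in 0.9% NaCl. Secreted H+ was taken from the difference between stimulated and basal traces. For inhibition, peptide in alkaline water was injected together with gastrin (usually 80 pmol) at various doses. Response was expressed as percent of the gastrin-alone H+ output.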

SMILES | ED50
CC(C)CC(NC(=O)[C@@H](Cc1c[nH]c2ccccc12)NC(=O)OC(C)(C)C)C(=O)N[C@H](CC(=O)O)CC(=O)NCCc1ccccc1 (stereo in doubt) | 2.5 mg/kg
CC(C)C[C@H](CC(=O)N[C@@H](CC(=O)O)C(=O)N[C@@H](Cc1ccccc1)C(N)=O)NC(=O)[C@@H](Cc1c[nH]c2ccccc12)NC(=O)OC(C)(C)C | 7.5 mg/kg
CC(C)CC(CC(=O)N[C@H](CC(=O)O)C(=O)NCCc1ccccc1)NC(=O)C(Cc1c[nH]c2ccccc12)NC(=O)OC(C)(C)C (stereo partly drawn) | 0.8 mg/kg
CC(C)C[C@H](NC(=O)[C@H](Cc1c[nH]c2ccccc12)NC(=O)OC(C)(C)C)C(=O)N[C@H](CC(=O)O)CC(=O)NCCc1ccccc1 | 0.5 mg/kg
CC(C)CC(CC(=O)NC(CC(=O)O)C(=O)NCCc1ccccc1)NC(=O)C(Cc1c[nH]c2ccccc12)NC(=O)OC(C)(C)C (stereo not drawn) | 0.5 mg/kg
CC(C)CC(CC(=O)NC(CC(=O)O)C(=O)NCc1ccccc1)NC(=O)C(Cc1c[nH]c2ccccc12)NC(=O)OC(C)(C)C (stereo not drawn) | 0.5 mg/kg
CC(C)C[C@H](NC(=O)[C@H](Cc1c[nH]c2ccccc12)NC(=O)OC(C)(C)C)C(=O)N[C@H](CC(=O)O)CC(=O)NCc1ccccc1 | 0.2 mg/kg
CC(C)C[C@H](NC(=O)[C@H](Cc1c[nH]c2ccccc12)NC(=O)OC(C)(C)C)C(=O)N[C@H](CC(=O)O)CC(=O)N[C@@H](Cc1ccccc1)C(N)=O | 0.1 mg/kg
CC(C)CC(NC(=O)[C@@H](Cc1c[nH]c2ccccc12)NC(=O)OC(C)(C)C)C(=O)N[C@H](CC(=O)O)CC(=O)NCc1ccccc1 (stereo in doubt) | 1 mg/kg
CC(C)CC(NC(=O)[C@@H](Cc1c[nH]c2ccccc12)NC(=O)OC(C)(C)C)C(=O)N[C@H](CC(=O)O)CC(=O)NC(Cc1ccccc1)C(N)=O (stereo in doubt) | 2.5 mg/kg

Next, values leading:

ED50 | SMILES
1.5 mg/kg | CC(C)C[C@@H](CC(=O)N[C@@H](CC(=O)O)C(=O)N[C@@H](Cc1ccccc1)C(N)=O)NC(=O)[C@H](Cc1c[nH]c2ccccc12)NC(=O)OC(C)(C)C
0.1 mg/kg | CC(C)C[C@H](NC(=O)[C@H](Cc1c[nH]c2ccccc12)NC(=O)OC(C)(C)C)C(=O)N[C@H](CC(=O)O)CC(=O)N[C@H](Cc1ccccc1)C(N)=O
0.5 mg/kg | CC(C)C[C@@H](CC(=O)NC(CC(=O)O)C(=O)NCCc1ccccc1)NC(=O)[C@@H](Cc1c[nH]c2ccccc12)NC(=O)OC(C)(C)C (stereo partly drawn)
5 mg/kg | CC(C)CC(CC(=O)N[C@H](CC(=O)O)C(=O)N[C@H](Cc1ccccc1)C(N)=O)NC(=O)C(Cc1c[nH]c2ccccc12)NC(=O)OC(C)(C)C (stereo partly drawn)
5 mg/kg | CC(C)C[C@@H](CC(=O)NC(CC(=O)O)C(=O)NCc1ccccc1)NC(=O)[C@@H](Cc1c[nH]c2ccccc12)NC(=O)OC(C)(C)C (stereo partly drawn)
1.5 mg/kg | CC(C)CC(CC(=O)N[C@H](CC(=O)O)C(=O)NCc1ccccc1)NC(=O)C(Cc1c[nH]c2ccccc12)NC(=O)OC(C)(C)C (stereo partly drawn)
7 mg/kg | CC(C)C[C@H](NC(=O)[C@H](Cc1c[nH]c2ccccc12)NC(=O)OC(C)(C)C)C(=O)N[C@@H](CC(=O)O)C(=O)N[C@H](CC(N)=O)Cc1ccccc1 (Boc-WLD[β3hF]-NH2)

The compounds below were run on Rattus norvegicus (assay: Activity of compound on in vivo gastrin-induced acid secretion in rats; Agonist). Conditions: filed as agonist.
Format: functional, organism-based
Procedure, shortened: as §1

SMILES | ED50
CC(C)C[C@H](NC(=O)[C@H](Cc1c[nH]c2ccccc12)NC(=O)OC(C)(C)C)C(=O)N[C@@H](CC(=O)O)C(=O)N[C@@H](Cc1ccccc1)C(N)=O (Boc-WLDF-NH2) | Agonist
